Measurements taken from ChEMBL document CHEMBL4196175, “First SAR Study for Overriding NRAS Mutant Driven Acute Myeloid Leukemia” (J Med Chem, 2018).
Calls of active or inactive are those of the source. No cut-off for these calls is given here.

Experiments:
[1] = Metabolic stability in mouse liver microsomes assessed as compound remaining at 1 uM after 30 mins; format: ADME, microsome; conditions: read-out: Stability
[2] = system: OCI-AML-3; experiment: Induction of apoptosis in human OCI-AML3 cells harboring NRAS Q61L mutant assessed as increase in cleaved caspase-3 levels at 1 uM after 24 hrs by Western blot analysis; format: functional, cell-based
Procedure, shortened: (§1)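 Cells treated 24 h with indicated concentrations (1 µM; 5 µM also used in Ba/F3-NRAS-G12D); cleaved PARP, cleaved caspase 3, bcl-2 and MCL1 detected by western blot with actin as loading control.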

[3] = biological target: Ephrin type-B receptor 1 (Homo sapiens) (UniProt P54762); experiment: Inhibition of human EphB1 at 1 uM relative to control
[4] = system: OCI-AML-3; experiment: Induction of apoptosis in human OCI-AML3 cells harboring NRAS Q61L mutant assessed as decrease in bcl2 levels at 1 uM after 24 hrs by Western blot analysis; format: functional, cell-based; procedure, shortened: as §1
[5] = system: OCI-AML-3; experiment: Induction of apoptosis in human OCI-AML3 cells harboring NRAS Q61L mutant assessed as decrease in mcl1 levels at 1 uM after 24 hrs by Western blot analysis; format: functional, cell-based; procedure, shortened: as §1
[6] = system: OCI-AML-3; experiment: Induction of apoptosis in human OCI-AML3 cells harboring NRAS Q61L mutant assessed as increase in cleaved PARP levels at 1 uM after 24 hrs by Western blot analysis; format: functional, cell-based; procedure, shortened: as §1
[7] = biological target: T1, Activated CDC42 kinase 1 (Homo sapiens, UniProt Q07912); experiment: Inhibition of ACK1 in human OCI-AML3 cells harboring NRAS Q61L mutant assessed as reduction in P70S6K1 phosphorylation at Thr421/Ser424 after 2 hrs by Western blot analysis; format: cell-based
T1 sequence (Q07912 whole entry, looked up): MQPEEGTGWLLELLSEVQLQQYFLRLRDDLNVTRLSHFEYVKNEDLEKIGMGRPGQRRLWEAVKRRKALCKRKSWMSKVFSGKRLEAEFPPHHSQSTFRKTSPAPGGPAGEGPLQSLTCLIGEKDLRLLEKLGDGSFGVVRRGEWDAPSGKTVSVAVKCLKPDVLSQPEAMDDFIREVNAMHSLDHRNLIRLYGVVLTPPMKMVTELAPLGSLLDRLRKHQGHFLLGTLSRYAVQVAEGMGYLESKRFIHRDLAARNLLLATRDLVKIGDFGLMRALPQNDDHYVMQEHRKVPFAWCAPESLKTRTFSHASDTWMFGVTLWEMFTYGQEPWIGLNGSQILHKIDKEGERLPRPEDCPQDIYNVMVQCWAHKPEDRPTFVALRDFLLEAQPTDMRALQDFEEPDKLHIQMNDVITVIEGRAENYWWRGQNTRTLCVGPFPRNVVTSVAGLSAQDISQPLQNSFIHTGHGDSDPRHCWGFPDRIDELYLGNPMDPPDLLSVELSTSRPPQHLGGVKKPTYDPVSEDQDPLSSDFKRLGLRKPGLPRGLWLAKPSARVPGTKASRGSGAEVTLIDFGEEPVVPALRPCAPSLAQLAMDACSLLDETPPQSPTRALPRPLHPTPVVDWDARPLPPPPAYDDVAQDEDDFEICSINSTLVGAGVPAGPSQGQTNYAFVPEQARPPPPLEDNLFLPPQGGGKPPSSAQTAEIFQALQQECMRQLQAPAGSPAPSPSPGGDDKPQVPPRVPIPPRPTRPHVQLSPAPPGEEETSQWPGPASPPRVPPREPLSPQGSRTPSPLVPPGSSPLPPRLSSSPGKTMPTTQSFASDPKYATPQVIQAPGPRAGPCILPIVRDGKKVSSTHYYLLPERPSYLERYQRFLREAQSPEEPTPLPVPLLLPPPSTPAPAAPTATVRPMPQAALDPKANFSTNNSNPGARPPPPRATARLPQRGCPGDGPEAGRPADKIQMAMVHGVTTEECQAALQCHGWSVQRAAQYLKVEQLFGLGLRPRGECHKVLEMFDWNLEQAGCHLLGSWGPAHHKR
Procedure, shortened: (§2)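 Ba/F3-NRAS-G12D or OCI-AML3 cells exposed 2 h to compounds (1 µM, or a dose series in OCI-AML3); phospho-p70S6K1, phospho-AKT S473, phospho-JNK and phospho-p38 assessed by western blot, actin as loading control.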

[8] = biological target: Vascular endothelial growth factor receptor 2 (Homo sapiens) (UniProt P35968); experiment: Inhibition of human KDR at 1 uM relative to control
[9] = system: BaF3; experiment: Antileukemic activity against mouse BA/F3 cells harboring NRAS-G12D mutant/luciferase allografted in immunodeficient mouse at 15 mg/kg/day, po qd administered on day 6 post implantation measured on day 20 post implantation by bioluminescence imaging method; format: functional
Procedure, shortened: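 Immunodeficient mice injected via tail vein with Ba/F3-NRAS-G12D/Luc cells, dosed orally once daily (8 or 15 mg/kg/day) or vehicle for 3 weeks, n=4 per cohort; bioluminescence imaged every two days after luciferin 150 mg/kg, quantified by bio-photonic analysis.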

[10] = system: OCI-AML-3; experiment: Induction of apoptosis in human OCI-AML3 cells harboring NRAS Q61L mutant assessed as increase in apoptotic cells at 1 uM after 24 hrs by annexin V/propidium iodide staining based FACS analysis relative to control; format: functional
Procedure, shortened: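 Apoptosis scored by flow cytometry after FITC-annexin V/propidium iodide dual staining following 24 h exposure, at 1 µM or a range of indicated concentrations; three independent experiments, mean with SD, one-way ANOVA.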

[11] = biological target: RAF proto-oncogene serine/threonine-protein kinase (Homo sapiens) (UniProt P04049); conditions: 1 uM
[12] = biological target: T1, Activated CDC42 kinase 1; experiment: Inhibition of ACK1 in human OCI-AML3 cells harboring NRAS Q61L mutant assessed as reduction in AKT phosphorylation at S473 after 2 hrs by Western blot analysis; format: cell-based; procedure, shortened: as §2
[13] = biological target: T2, Mitogen-activated protein kinase kinase kinase kinase 2 (Homo sapiens) (UniProt Q12851); experiment: Inhibition of GCK in human OCI-AML3 cells harboring NRAS Q61L mutant assessed as reduction in p38 phosphorylation at Thr180/Tyr182 after 2 hrs by Western blot analysis; format: cell-based; procedure, shortened: as §2
T2 sequence (whole entry): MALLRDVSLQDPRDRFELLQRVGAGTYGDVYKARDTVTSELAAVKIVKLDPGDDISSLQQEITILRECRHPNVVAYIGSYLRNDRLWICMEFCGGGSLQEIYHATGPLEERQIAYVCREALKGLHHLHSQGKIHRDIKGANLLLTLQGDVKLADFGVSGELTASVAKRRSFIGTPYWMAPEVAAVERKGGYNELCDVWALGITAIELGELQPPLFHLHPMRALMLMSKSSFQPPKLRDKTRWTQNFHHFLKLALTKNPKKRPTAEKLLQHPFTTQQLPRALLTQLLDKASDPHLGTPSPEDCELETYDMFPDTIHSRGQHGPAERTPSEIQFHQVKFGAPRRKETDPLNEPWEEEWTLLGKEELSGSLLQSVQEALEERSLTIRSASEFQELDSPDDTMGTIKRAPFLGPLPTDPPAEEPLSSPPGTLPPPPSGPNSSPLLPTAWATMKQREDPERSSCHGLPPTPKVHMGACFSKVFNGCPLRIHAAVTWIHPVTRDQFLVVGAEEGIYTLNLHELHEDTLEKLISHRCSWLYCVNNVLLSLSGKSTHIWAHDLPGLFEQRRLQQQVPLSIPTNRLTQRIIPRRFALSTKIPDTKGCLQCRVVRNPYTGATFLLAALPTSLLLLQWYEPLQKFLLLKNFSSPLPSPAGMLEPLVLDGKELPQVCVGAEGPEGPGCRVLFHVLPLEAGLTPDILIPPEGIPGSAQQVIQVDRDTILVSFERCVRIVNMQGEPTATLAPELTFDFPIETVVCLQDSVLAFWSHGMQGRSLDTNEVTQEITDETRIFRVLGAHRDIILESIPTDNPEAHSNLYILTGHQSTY

[14] = biological target: Tyrosine-protein kinase Lyn (Homo sapiens) (UniProt P07948); conditions: 1 uM
Tyrosine-protein kinase Lyn (Homo sapiens), sequence (P07948 2-512 limits assumed): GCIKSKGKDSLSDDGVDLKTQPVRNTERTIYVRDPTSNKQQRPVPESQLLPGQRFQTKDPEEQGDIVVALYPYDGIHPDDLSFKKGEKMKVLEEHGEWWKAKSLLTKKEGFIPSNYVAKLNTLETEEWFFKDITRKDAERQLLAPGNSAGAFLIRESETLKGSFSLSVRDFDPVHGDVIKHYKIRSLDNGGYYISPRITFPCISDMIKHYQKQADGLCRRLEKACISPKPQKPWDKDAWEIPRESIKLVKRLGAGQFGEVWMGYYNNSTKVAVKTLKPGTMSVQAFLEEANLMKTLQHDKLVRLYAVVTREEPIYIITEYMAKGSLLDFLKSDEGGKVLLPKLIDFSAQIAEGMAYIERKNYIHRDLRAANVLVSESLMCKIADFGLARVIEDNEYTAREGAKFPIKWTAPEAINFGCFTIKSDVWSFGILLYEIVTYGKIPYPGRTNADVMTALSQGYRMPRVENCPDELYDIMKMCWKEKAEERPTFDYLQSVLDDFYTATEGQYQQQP

[15] = biological target: Tyrosine-protein kinase Fyn (Homo sapiens) (UniProt P06241); experiment: Inhibition of human FYN at 1 uM relative to control
Tyrosine-protein kinase Fyn (Homo sapiens), sequence (P06241 2-537 limits assumed): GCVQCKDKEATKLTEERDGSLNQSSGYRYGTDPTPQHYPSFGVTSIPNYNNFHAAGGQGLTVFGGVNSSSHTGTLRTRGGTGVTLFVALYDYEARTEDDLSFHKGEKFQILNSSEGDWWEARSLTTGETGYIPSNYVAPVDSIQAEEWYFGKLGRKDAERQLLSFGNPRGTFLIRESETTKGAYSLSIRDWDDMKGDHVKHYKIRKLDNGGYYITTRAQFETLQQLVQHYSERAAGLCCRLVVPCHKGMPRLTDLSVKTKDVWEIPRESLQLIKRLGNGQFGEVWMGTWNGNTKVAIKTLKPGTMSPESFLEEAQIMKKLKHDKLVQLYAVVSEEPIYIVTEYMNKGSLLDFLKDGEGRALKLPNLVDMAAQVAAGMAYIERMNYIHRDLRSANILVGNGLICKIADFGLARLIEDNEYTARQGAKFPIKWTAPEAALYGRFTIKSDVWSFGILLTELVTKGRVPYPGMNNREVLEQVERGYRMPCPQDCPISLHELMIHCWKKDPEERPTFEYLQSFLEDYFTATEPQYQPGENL

[16] = biological target: Proto-oncogene tyrosine-protein kinase receptor Ret (Homo sapiens) (UniProt P07949); experiment: Inhibition of human RET at 1 uM relative to control
Proto-oncogene tyrosine-protein kinase receptor Ret (Homo sapiens), sequence (P07949 whole entry): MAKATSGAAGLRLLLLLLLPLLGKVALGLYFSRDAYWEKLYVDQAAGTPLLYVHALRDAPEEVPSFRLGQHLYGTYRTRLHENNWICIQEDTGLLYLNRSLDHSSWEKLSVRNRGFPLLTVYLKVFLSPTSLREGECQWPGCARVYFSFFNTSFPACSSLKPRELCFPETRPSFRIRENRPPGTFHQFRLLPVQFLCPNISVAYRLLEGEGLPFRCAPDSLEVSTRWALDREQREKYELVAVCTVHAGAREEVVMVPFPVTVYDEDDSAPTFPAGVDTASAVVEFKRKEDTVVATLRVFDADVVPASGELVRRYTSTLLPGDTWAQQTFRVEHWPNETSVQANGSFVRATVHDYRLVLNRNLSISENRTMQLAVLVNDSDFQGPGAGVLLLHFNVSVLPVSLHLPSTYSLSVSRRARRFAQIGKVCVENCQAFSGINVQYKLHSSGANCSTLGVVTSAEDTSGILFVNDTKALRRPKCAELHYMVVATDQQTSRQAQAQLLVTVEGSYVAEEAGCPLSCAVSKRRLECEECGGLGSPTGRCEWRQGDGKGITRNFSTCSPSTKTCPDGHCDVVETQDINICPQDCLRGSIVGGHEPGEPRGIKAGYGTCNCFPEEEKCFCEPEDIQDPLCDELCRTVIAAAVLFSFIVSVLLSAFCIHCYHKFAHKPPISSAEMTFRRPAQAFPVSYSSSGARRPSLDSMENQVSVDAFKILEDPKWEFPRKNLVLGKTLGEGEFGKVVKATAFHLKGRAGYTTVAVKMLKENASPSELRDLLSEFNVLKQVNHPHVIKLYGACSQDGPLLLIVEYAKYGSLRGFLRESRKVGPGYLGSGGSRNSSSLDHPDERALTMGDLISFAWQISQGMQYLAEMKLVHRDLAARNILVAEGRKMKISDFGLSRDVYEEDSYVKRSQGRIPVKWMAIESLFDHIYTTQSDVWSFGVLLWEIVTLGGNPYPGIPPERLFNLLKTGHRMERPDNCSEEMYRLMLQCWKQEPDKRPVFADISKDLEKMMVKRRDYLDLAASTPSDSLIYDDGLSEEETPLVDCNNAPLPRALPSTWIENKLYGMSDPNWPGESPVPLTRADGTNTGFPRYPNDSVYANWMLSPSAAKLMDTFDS

[17] = system: OCI-AML-3; experiment: Growth inhibition of ACK1/GCK knockdown human OCI-AML3 cells harboring NRAS-Q61L mutant at 0.5 uM after 72 hrs by celltiter-glo assay; format: functional, cell-based
[18] = biological target: Tyrosine-protein kinase HCK (Homo sapiens) (UniProt P08631); experiment: Inhibition of human HCK at 1 uM relative to control
Tyrosine-protein kinase HCK (Homo sapiens), sequence (P08631 2-526 limits assumed): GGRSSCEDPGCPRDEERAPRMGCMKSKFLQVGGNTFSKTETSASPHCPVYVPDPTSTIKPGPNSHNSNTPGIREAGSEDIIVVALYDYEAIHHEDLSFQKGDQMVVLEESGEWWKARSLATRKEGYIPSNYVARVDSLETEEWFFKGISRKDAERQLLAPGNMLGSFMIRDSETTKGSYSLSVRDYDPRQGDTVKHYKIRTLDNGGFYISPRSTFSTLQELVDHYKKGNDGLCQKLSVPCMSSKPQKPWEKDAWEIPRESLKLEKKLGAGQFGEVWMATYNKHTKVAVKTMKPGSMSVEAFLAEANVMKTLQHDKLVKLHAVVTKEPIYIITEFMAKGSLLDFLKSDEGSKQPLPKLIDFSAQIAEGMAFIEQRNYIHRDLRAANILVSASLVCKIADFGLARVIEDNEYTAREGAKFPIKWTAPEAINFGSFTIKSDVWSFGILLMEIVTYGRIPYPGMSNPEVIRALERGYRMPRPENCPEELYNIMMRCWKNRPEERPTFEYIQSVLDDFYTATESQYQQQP

[19] = biological target: Mitogen-activated protein kinase 14 (Homo sapiens) (UniProt Q16539); experiment: Inhibition of human p38alpha at 1 uM relative to control
Mitogen-activated protein kinase 14 (Homo sapiens), sequence (Q16539 whole entry): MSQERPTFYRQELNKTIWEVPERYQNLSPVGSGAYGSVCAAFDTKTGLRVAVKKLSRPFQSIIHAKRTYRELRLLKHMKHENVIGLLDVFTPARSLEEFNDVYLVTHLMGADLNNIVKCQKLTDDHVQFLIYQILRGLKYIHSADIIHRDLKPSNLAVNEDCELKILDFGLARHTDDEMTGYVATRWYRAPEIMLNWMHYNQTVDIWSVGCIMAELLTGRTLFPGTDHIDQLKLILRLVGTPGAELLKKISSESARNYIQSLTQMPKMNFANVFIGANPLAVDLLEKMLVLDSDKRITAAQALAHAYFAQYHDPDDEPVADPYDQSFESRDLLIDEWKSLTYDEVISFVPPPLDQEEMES

[20] = biological target: Tyrosine-protein kinase Fgr (Homo sapiens) (UniProt P09769); experiment: Inhibition of human FGR at 1 uM relative to control
Tyrosine-protein kinase Fgr (Homo sapiens), sequence (P09769 2-529 limits assumed): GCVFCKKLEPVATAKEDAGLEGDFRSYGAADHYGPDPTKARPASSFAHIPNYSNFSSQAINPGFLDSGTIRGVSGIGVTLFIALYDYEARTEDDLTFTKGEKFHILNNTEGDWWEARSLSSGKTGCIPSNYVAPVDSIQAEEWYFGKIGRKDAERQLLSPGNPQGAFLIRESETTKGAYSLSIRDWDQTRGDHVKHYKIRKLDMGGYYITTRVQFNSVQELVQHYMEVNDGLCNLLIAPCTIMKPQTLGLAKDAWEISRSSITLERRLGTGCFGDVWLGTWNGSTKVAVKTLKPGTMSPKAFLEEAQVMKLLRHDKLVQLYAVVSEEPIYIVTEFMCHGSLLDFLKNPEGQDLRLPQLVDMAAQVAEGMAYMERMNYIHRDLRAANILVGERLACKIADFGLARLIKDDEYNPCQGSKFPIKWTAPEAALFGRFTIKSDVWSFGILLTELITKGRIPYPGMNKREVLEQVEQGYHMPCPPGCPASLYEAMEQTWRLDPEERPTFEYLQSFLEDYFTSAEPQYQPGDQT

[21] = system: OCI-AML-3; experiment: Cell cycle arrest in human OCI-AML3 cells harboring NRAS Q61L mutant assessed as accumulation at G0/G1 phase at 1 uM after 24 hrs by propidium iodide staining based FACS analysis; format: functional
Procedure, shortened: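 OCI-AML3 cells treated 24 h at indicated concentrations, including 1 µM; cell-cycle phase distribution measured by flow cytometry after propidium iodide staining.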

[22] = system: BaF3; experiment: Induction of apoptosis in mouse BA/F3 cells expressing NRAS-G12D mutant assessed as increase in cleaved PARP levels at 1 uM after 24 hrs by Western blot analysis; format: functional, cell-based; procedure, shortened: as §1

Compound | remaining at 0.5 h, 1 µM [1] [%] | Activity [2] | Activity [4] | Activity [5] | Activity [6] | inhibition [7] | Activity [10] | inhibition [12] | inhibition [13] | Activity [21] | also measured
Cc1ccc(Nc2ncc3c(n2)N(C)C(=O)N(c2cc(NC(=O)c4ccc(CN5CCC(N(C)C)C5)c(C(F)(F)F)c4)ccc2C)C3)cn1 (stereo not given) | 58.7 |  |  |  |  |  |  |  |  |  | 
Cc1ccc(NC(=O)c2cccc(C(F)(F)F)c2)cc1N1Cc2cnc(N)nc2N(C)C1=O | 80 | Active | Active | Active | Active | Dose-dependent effect | 15 - 30% | Dose-dependent effect | Dose-dependent effect | Active | inhibition [3]: 96.9%; inhibition [8]: 96.4%; Activity [9]: >50%; inhibition [11]: 99.4%; inhibition [14]: 99.4%; inhibition [15]: 99.2%; inhibition [16]: 98.7%; growth inhibition (GI) [17]: Active; inhibition [18]: 98.9%; inhibition [19]: 98.9%; inhibition [20]: 99.1%
CCN1CCN(C(=O)c2ccc(Nc3ncc4c(n3)N(C)C(=O)N(c3cc(NC(=O)c5cccc(C(F)(F)F)c5)ccc3C)C4)cn2)CC1 | 24.2 |  |  |  |  |  |  |  |  |  | 

Now from value to compound, other results behind:

remaining at 0.5 h, 1 µM [1] [%] | Compound | Activity [2] | Activity [4] | Activity [5] | Activity [6] | inhibition [7] | Activity [10] | inhibition [12] | inhibition [13] | Activity [21] | also measured
74.7 | Cc1cc(Nc2ncc3c(n2)N(C)C(=O)N(c2cc(NC(=O)c4cccc(C(F)(F)F)c4)ccc2C)C3)n(C)n1 |  |  |  |  |  |  |  |  |  | 
49.1 | CC(=O)N1CCN(c2ccc(Nc3ncc4c(n3)N(C)C(=O)N(c3cc(NC(=O)c5cccc(C(F)(F)F)c5)ccc3C)C4)cn2)CC1 | Active | Active | Active | Active | Dose-dependent effect | 15 - 30% | Dose-dependent effect | Dose-dependent effect | Active | Activity [22]: Active
